Source: ChEMBL document CHEMBL2150963, “Anthraquinones from a marine-derived Streptomyces spinoverrucosus” (J Nat Prod, 2012)
Calls of active or inactive are those of the source. The rule behind the calls is not given here.

Tests used:
Calu-3 = test: Cytotoxicity against human Calu3 cells after 96 hrs by Cell Titer Glo assay; assay type: functional, cell-based; conditions: Calu-3, 96 h
Summary of the method: (§1)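 Cells were grown in RPMI/L-glutamine with penicillin 1000 U/ml, streptomycin 1 mg/mL and 5% FBS, humidified, at 37 °C and 5% CO2. They were seeded in 384-well plates at 750 (Calu-3) or 500 (H2887) cells/well and left overnight. Compounds in DMSO were added at 50 μM to 1 nM final, with 0.5% DMSO final. After 96 h, CellTiter-Glo was added, plates sat 10 min at room temperature, and luminescence was normalized to DMSO-only wells.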

[1] = Cytotoxicity against human NCI-H2887 cells after 96 hrs by Cell Titer Glo assay; assay type: functional, cell-based; conditions: NCI-H2887, 96 h; summary of the method: as §1
C127 [2] = test: Epigenetic modulation in mouse C127 cells expressing CMV promoter assessed as induction of GFP expression at 10 uM after 24 hrs by LDR assay
C127 [3] = test: Epigenetic modulation in mouse C127 cells expressing CMV promoter assessed as induction of GFP expression at 1 uM after 24 hrs by LDR assay

SMILES	IC50 (Calu-3)	IC50 [1]	Activity (C127 [2])	Activity (C127 [3])
Cc1c(O)c(CCC(C)C)c2c3c1OC(C)(C)N=C3c1cccc(O)c1C2=O	> 50 µM	> 50 µM	–	–
Cc1cc2c(c(O)c1C(=O)CCC(C)C)C(=O)c1c(O)cccc1C2=O [GALVAQUINONE A]	> 50 µM	> 50 µM	Active	–
Cc1c(O)c2c(c(O)c1C(=O)CCC(C)C)C(=O)c1c(O)cccc1C2=O [GALVAQUINONE B]	12.2 µM	5 µM	Active	Active
Cc1c(O)c(C(=O)CC(C)C)c2c(c1O)C(=O)c1cccc(O)c1C2=O [GALVAQUINONE C]	> 50 µM	> 50 µM	–	–
Cc1cc(O)c2c(c1O)C(=O)c1cccc(O)c1C2=O [ISLANDICIN]	> 50 µM	> 50 µM	–	–
Cc1c(O)c(CCC(C)C)c2c(c1O)C(=O)c1cccc(O)c1C2=O [LUPINACIDIN A]	8.8 µM	3.1 µM	–	–
